In ChEMBL document CHEMBL1641479, “2-Substituted (S)-2-(3,3-dimethyl-1-oxo-10,10a-dihydroimidazo[1,5-b]isoquinolin-2(1H,3H,5H)-yl)acetic acids: Conformational prediction, synthesis, anti-thrombotic and vasodilative evaluation” (Bioorg Med Chem, 2011):
Several values for one entry are separate records, joined by “and”; a condition that tells them apart may be missing. Identical values can stand only once. Blank lines part the entries; values can stand above or below the compound they belong to.

Experiments:
[1] = Antiplatelet activity against pig platelet assessed as inhibition of PAF-induced platelet aggregation by spectrophotometry; assay type: functional, cell-based; details: Sus scrofa
Summary of the method: (§1)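 Pig blood (six pigs) spun 1000 rpm 10 min for PRP, then 1500 rpm 10 min for PPP; PRP adjusted to 2×10^8 platelets/mL with autologous PPP. Compound (final 100 µM to 1 nM, diluted in NS from DMSO/NS stock) or NS added, then inducer at final PAF 0.1 µM, ADP 10 µM, AA 350 µM or thrombin 0.1 U/mL.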

[2] = test system: Aorta; experiment: Inhibition of noradrenaline-induced contraction in Wistar rat thoracic aortic ring assessed as vasorelaxant activity at 300 uM treated after noradrenaline challenge; assay type: functional; design: scale not given: the % may be the effect or the level left
Summary of the method: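 Male Wistar rats, 250–300 g, were decapitated and aortic strips were mounted in 37 °C Krebs solution (pH 7.4) gassed with 95% O2/5% CO2, connected to a tension transducer. Strips were contracted with 59 µM noradrenaline, washed, stabilised 30 min, then re-contracted with 59 µM noradrenaline. At peak contraction, compound in ethanol or ethanol alone was added and relaxation was recorded.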

[3] = Antiplatelet activity against pig platelet assessed as inhibition of arachidonic acid-induced platelet aggregation by spectrophotometry; assay type: functional, cell-based; details: Sus scrofa; summary of the method: as §1
[4] = Antiplatelet activity against pig platelet assessed as inhibition of thrombin-induced platelet aggregation by spectrophotometry; assay type: functional, cell-based; details: Sus scrofa; summary of the method: as §1
[5] = test system: Rattus norvegicus; experiment: Antithrombotic activity in Wistar rat assessed as thrombus weight at 10 nmol/kg, iv (reference value: 24.09 +/- 2.33 mg); assay type: functional
[6] = Antiplatelet activity against pig platelet assessed as inhibition of ADP-induced platelet aggregation by spectrophotometry; assay type: functional, cell-based; details: Sus scrofa; summary of the method: as §1
[7] = test system: Rattus norvegicus; experiment: Antithrombotic activity in Wistar rat assessed as thrombus weight at 100 nmol/kg, iv (reference value: 22.09 +/- 3.33 mg); assay type: functional
[8] = test system: Rattus norvegicus; experiment: Antithrombotic activity in iv dosed Wistar rat assessed as decrease in thrombus weight; assay type: functional, organism-based
[9] = test system: Rattus norvegicus; experiment: Antithrombotic activity in Wistar rat assessed as thrombus weight at 1 nmol/kg, iv (reference value: 22.09 +/- 3.33 mg); assay type: functional
[10] = test system: Rattus norvegicus; experiment: Antithrombotic activity in Wistar rat assessed as thrombus weight at 15 umol/kg, iv (reference value: 24.09 +/- 2.33 mg); assay type: functional
[11] = Antiplatelet activity against pig platelet assessed as inhibition of PAF-induced platelet aggregation at 10 uM by spectrophotometry; assay type: functional; details: Sus scrofa; summary of the method: as §1
[12] = Antiplatelet activity against pig platelet assessed as inhibition of thrombin-induced platelet aggregation at 10 uM by spectrophotometry; assay type: functional; details: Sus scrofa; summary of the method: as §1
[13] = test system: Rattus norvegicus; experiment: Antithrombotic activity in Wistar rat assessed as thrombus weight at 15 umol/kg, iv (reference value: 25.99 +/- 2.41 mg); assay type: functional
[14] = Antiplatelet activity against pig platelet assessed as inhibition of arachidonic acid-induced platelet aggregation at 10 uM by spectrophotometry; assay type: functional; details: Sus scrofa; summary of the method: as §1
[15] = Antiplatelet activity against pig platelet assessed as inhibition of ADP-induced platelet aggregation at 10 uM by spectrophotometry; assay type: functional; details: Sus scrofa; summary of the method: as §1
[16] = test system: Rattus norvegicus; experiment: Antithrombotic activity in Wistar rat assessed as thrombus weight at 167 umol/kg, iv (reference value: 25.99 +/- 2.41 mg); assay type: functional
[17] = test system: Rattus norvegicus; experiment: Antithrombotic activity in Wistar rat assessed as thrombus weight at 167 umol/kg, iv (reference value: 28.54 +/- 2.62 mg); assay type: functional
[18] = test system: Rattus norvegicus; experiment: Antithrombotic activity in Wistar rat assessed as thrombus weight at 15 umol/kg, iv (reference value: 28.54 +/- 2.62 mg); assay type: functional
[19] = test system: Rattus norvegicus; experiment: Antithrombotic activity in Wistar rat assessed as thrombus weight at 167 umol/kg, iv (reference value: 24.09 +/- 2.33 mg); assay type: functional

SMILES: CC1(C)N2Cc3ccccc3C[C@H]2C(=O)N1[C@@H](CCCCN)C(=O)O
IC50 [1]: 561 nM | Activity [2]: 12.01% | IC50 [3]: 313 nM | IC50 [4]: 652 nM | Activity [5]: 14.98 mg | IC50 [6]: 191 nM

SMILES: CC1(C)N2Cc3ccccc3C[C@H]2C(=O)N1[C@@H](Cc1ccc(O)cc1)C(=O)O
IC50 [1]: 752 nM | Activity [2]: 1.59% | IC50 [3]: 420 nM | IC50 [4]: 875 nM | Activity [5]: 20.1 mg | IC50 [6]: 273 nM

SMILES: CSCC[C@@H](C(=O)O)N1C(=O)[C@@H]2Cc3ccccc3CN2C1(C)C
IC50 [1]: 499 nM | Activity [2]: 5.58% | IC50 [3]: 408 nM | IC50 [4]: 852 nM | Activity [5]: 19.56 mg | IC50 [6]: 264 nM

SMILES: CC1(C)N2Cc3ccccc3C[C@H]2C(=O)N1[C@@H](Cc1ccccc1)C(=O)O
IC50 [1]: 496 nM | Activity [2]: 26.61% | IC50 [3]: 277 nM | IC50 [4]: 578 nM | Activity [5]: 13.27 mg | IC50 [6]: 163 nM

SMILES: CC1(C)N2Cc3ccccc3C[C@H]2C(=O)N1[C@@H](CCCNC(=N)N)C(=O)O
IC50 [1]: 486 nM | Activity [2]: 32.58% | IC50 [3]: 271 nM | IC50 [4]: 567 nM | Activity [5]: 13.01 mg | IC50 [6]: 159 nM

SMILES: CC1(C)N2Cc3ccccc3C[C@H]2C(=O)N1[C@@H](CC(=O)O)C(=O)O
IC50 [1]: 801 nM | Activity [2]: 2.89% | IC50 [3]: 447 nM | IC50 [4]: 932 nM | Activity [5]: 21.41 mg | IC50 [6]: 294 nM

SMILES: CC(=O)Oc1ccccc1C(=O)O [ASPIRIN]
Activity [16]: 15.01 mg | Activity [17]: 13.22 mg | Activity [18]: 27.6 mg | Activity [19]: 13.22 mg

SMILES: CC1(C)N2Cc3ccccc3C[C@H]2C(=O)N1[C@@H](CC(N)=O)C(=O)O
IC50 [1]: 777 nM | Activity [2]: 3.89% | IC50 [3]: 433 nM | IC50 [4]: 903 nM | Activity [5]: 20.75 mg | IC50 [6]: 283 nM

SMILES: CC1(C)N2Cc3ccccc3C[C@H]2C(=O)N1[C@@H](CCC(N)=O)C(=O)O
IC50 [1]: 541 nM | Activity [2]: 12.24% | IC50 [3]: 302 nM | IC50 [4]: 629 nM | Activity [5]: 14.39 mg | IC50 [6]: 182 nM

Now from value to compound, other results behind:

IC50 [1]: 600 nM | IC50 [3]: 335 nM | IC50 [4]: 698 nM | IC50 [6]: 207 nM
SMILES: CC(O)[C@@H](C(=O)O)N1C(=O)[C@@H]2Cc3ccccc3CN2C1(C)C (some centres not stated)
Activity [2]: 9.98% | Activity [5]: 16.04 mg

IC50 [1]: 515 nM | IC50 [3]: 287 nM | IC50 [4]: 599 nM | IC50 [6]: 171 nM
SMILES: CC(C)C[C@@H](C(=O)O)N1C(=O)[C@@H]2Cc3ccccc3CN2C1(C)C
Activity [7]: 10.02 mg | Activity [2]: 30.14% | inhibition [8]: Dose-dependent effect | Activity [5]: 12.99 mg and 13.79 mg | Activity [9]: 20.67 mg

IC50 [1]: 486 nM | IC50 [3]: 271 nM | IC50 [4]: 565 nM | IC50 [6]: 158 nM
SMILES: CCC(C)[C@@H](C(=O)O)N1C(=O)[C@@H]2Cc3ccccc3CN2C1(C)C (some centres not stated)
Activity [2]: 34.29% | Activity [5]: 12.99 mg

IC50 [1]: 535 nM | IC50 [3]: 299 nM | IC50 [4]: 622 nM | IC50 [6]: 180 nM
SMILES: CC1(C)N2Cc3ccccc3C[C@H]2C(=O)N1[C@@H](CS)C(=O)O
Activity [2]: 16.57% | Activity [5]: 14.36 mg

IC50 [1]: 525 nM | IC50 [3]: 292 nM | IC50 [4]: 610 nM | IC50 [6]: 175 nM
SMILES: CC(C)[C@@H](C(=O)O)N1C(=O)[C@@H]2Cc3ccccc3CN2C1(C)C
Activity [2]: 16% | Activity [5]: 14.01 mg

IC50 [1]: 944 nM | IC50 [3]: 481 nM | IC50 [4]: 980 nM | IC50 [6]: 542 nM
SMILES: O=C(O)[C@@H]1Cc2ccccc2CN1
Activity [10]: 22.01 mg | inhibition at 10 µM [11]: 13.5% | inhibition at 10 µM [12]: 14.5% | Activity [13]: 22.22 mg | inhibition at 10 µM [14]: 10.4% | inhibition at 10 µM [15]: 10.7%

IC50 [1]: 519 nM | IC50 [3]: 290 nM | IC50 [4]: 604 nM | IC50 [6]: 173 nM
SMILES: CC1(C)N(CC(=O)O)C(=O)[C@@H]2Cc3ccccc3CN21
Activity [2]: 21.11% | Activity [5]: 14.39 mg and 13.89 mg

IC50 [1]: 576 nM | IC50 [3]: 324 nM | IC50 [4]: 677 nM | IC50 [6]: 200 nM
SMILES: C[C@@H](C(=O)O)N1C(=O)[C@@H]2Cc3ccccc3CN2C1(C)C
Activity [2]: 8.41% | Activity [5]: 15.45 mg
